The record followed here is ChEMBL document CHEMBL4145529, “Design, synthesis and biological evaluation of hybrid nitroxide-based non-steroidal anti-inflammatory drugs” (Eur J Med Chem, 2018).

Data set [1] has as its target T1, Prostaglandin G/H synthase 2 (Homo sapiens) (UniProt P35354).
T1 sequence (whole entry): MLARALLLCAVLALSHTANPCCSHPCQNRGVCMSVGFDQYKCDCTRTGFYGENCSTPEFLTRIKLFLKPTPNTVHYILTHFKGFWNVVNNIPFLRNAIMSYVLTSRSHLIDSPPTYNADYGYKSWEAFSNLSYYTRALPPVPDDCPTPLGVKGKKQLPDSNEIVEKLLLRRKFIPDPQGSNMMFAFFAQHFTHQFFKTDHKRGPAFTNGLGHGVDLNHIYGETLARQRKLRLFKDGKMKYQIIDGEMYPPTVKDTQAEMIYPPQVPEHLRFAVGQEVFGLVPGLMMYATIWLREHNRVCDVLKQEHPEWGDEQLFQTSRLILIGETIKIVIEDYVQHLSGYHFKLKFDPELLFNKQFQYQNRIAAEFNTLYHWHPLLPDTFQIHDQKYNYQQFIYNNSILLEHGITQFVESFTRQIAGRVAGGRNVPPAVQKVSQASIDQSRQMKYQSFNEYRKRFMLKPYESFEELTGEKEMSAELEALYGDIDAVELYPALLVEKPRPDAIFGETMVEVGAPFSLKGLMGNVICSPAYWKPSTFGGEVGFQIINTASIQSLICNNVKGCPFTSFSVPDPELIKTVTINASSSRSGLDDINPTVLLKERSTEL
Put plainly: Inhibition of COX2-induced PGE2 production in human A549 cells assessed as PGE2 level at 30 uM by ELISA (reference value: 57 +/- 4 pg/ml). Type of data set: cell-based. In a few lines:
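A549 NSCLC cells treated with compounds at 30 μM; prostaglandin E2 released via COX quantified by ELISA, reported as pg/mL; mean ± S.D. of 3 determinations each repeated in duplicate; Student's t-test for significance.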

Data set [2] deals with T1, Prostaglandin G/H synthase 2 (Homo sapiens). The experiment in a line: Inhibition of COX2-induced PGE2 production in human A549 cells assessed as PGE2 level at 4 uM by ELISA (reference value: 126 +/- 17 pg/ml). Type of data set: cell-based. In short, it runs like this:
(§1)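 COX-derived PGE2 released by A549 cells, measured by ELISA in pg/mL. Test concentrations 4 or 90 μM; combination wells got aspirin + Tempol at 90 μM each. Mean ± S.D. of 3 determinations, each in duplicate; Student's t-test.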

The subject of data set [3] is 661W. Put plainly: Antioxidant activity in mouse 661W cells assessed as inhibition of antimycin-induced mitochondrial ROS production at 10 uM by fluorescence assay relative to control. In kind it is functional.
The subject of data set [4] is 661W. Put plainly: Antioxidant activity in mouse 661W cells assessed as inhibition of antimycin-induced mitochondrial ROS production at 100 uM by fluorescence assay relative to control. Type of data set: functional.
For data set [5], the system named is 661W. Put plainly: Antioxidant activity in mouse 661W cells assessed as inhibition of antimycin-induced mitochondrial ROS production at 50 uM by fluorescence assay relative to control. Type of data set: functional.
Data set [6] has as its system NCI-H1299. Put plainly: Growth inhibition of human NCI-H1299 cells assessed as cell growth at 900 uM by MTT assay relative to control. Type of data set: functional. The settings on record: read-out: Activity. In short, it runs like this:
(§2)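 NCI-H1299 cell growth by MTT assay, tested at 18–900 μM; combination wells got aspirin + Tempol at equal concentration. Given as % growth. Mean ± S.D. of 3 experiments, each run in duplicate; Student's t-test.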

For data set [7], the system named is NCI-H1299. Put plainly: Growth inhibition of human NCI-H1299 cells assessed as cell growth at 90 uM in presence of tempol by MTT assay relative to control. In kind it is functional. The settings on record: read-out: Activity. In a few lines: (§3)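 NCI-H1299 human NSCLC cells; proliferation measured by MTT assay with compounds at 90 or 900 μM, tested alone or as aspirin plus Tempol combination; growth expressed as % of control; mean ± S.D. of 3 experiments each in duplicate; significance by Student's t-test.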

For data set [8], the target named is T1, Prostaglandin G/H synthase 2 (Homo sapiens). The experiment in a line: Inhibition of COX2-induced PGE2 production in human A549 cells assessed as PGE2 level at 90 uM by ELISA. In kind it is cell-based. In a few lines: as §1
The test system of data set [9] is NCI-H1299. The experiment in a line: Growth inhibition of human NCI-H1299 cells assessed as cell growth at 90 uM by MTT assay relative to control. In kind it is functional. The settings on record: read-out: Activity. In a few lines: as §2
Data set [10] relates to NCI-H1299. Put plainly: Growth inhibition of human NCI-H1299 cells assessed as cell growth at 900 uM in presence of tempol by MTT assay relative to control. Type of data set: functional. The settings on record: read-out: Activity. In short, it runs like this: as §3
Data set [11] has as its target T1, Prostaglandin G/H synthase 2 (Homo sapiens). Put plainly: Inhibition of COX2-induced PGE2 production in human A549 cells assessed as PGE2 level at 90 uM in presence of aspirin by ELISA (reference value: 126 +/- 17 pg/ml). Type of data set: cell-based. In short, it runs like this: as §1
The test system of data set [12] is A549. Put plainly: Effect on basal ROS level in human A549 cells at 100 uM by DCFH-DA staining based fluorescence assay (reference value: 100 +/- 5%). The settings on record: a549, 100 µM. Type of data set: cell-based.
In data set [13] the test system is NCI-H1299. The experiment in a line: Growth inhibition of human NCI-H1299 cells assessed as cell growth at 900 uM in presence of aspirin by MTT assay relative to control. In kind it is functional. As to conditions: read-out: Activity. In a few lines:
as §2

The test system of data set [14] is A549. Put plainly: Anti-oxidant activity in human A549 cells assessed as inhibition of H2O2-induced ROS production by measuring ROS level at 100 uM by DCFH-DA staining based fluorescence assay (reference value: 194 +/- 13%). Also on record: scale not given: the % may be the effect or the level left. In kind it is functional.
The subject of data set [15] is NCI-H1299. The experiment in a line: Growth inhibition of human NCI-H1299 cells assessed as cell growth at 90 uM in presence of aspirin by MTT assay relative to control. In kind it is functional. The settings on record: read-out: Activity. In a few lines: as §2

As to `CC(=O)Oc1cc2c(cc1C(=O)O)C(C)(C)N([O])C2(C)C`, in data set [1], the Activity was 52 pg/mL.
Turning to `CC(=O)Oc1ccccc1C(=O)NC1CC(C)(C)N([O])C(C)(C)C1`, the values for the Activity in data set [2] and in [1] were 99 pg/mL and 54 pg/mL, respectively.
As to `CC(=O)Oc1ccccc1C(=O)Nc1ccc2c(c1)C(C)(C)N([O])C2(C)C`, in [1], the Activity stood at 45 pg/mL.
Consider `CC(=O)Oc1ccccc1C(=O)OC1CC(C)(C)N([O])C(C)(C)C1`, for which the Activity in [2] was 87 pg/mL; in [1], 31 pg/mL.
For `CC1(C)CC(C(=O)Oc2ccccc2C(=O)O)C(C)(C)N1[O]` (configuration not stated), the Activity in [1] amounted to 34 pg/mL.
With `CC1(C)CC(C(=O)Oc2ccccc2C(=O)OCc2ccccc2)CC(C)(C)N1[O]`, the Activity in data set [1] is 23 pg/mL.
Still for that read-out and setting: to `CC1(C)c2cc(O)c(C(=O)O)cc2C(C)(C)N1[O]` belongs 50 pg/mL.
Take `COc1ccc2c(c1)c(CC(=O)Nc1ccc3c(c1)C(C)(C)N([O])C3(C)C)c(C)n2C(=O)c1ccc(Cl)cc1`: in data set [1], the Activity stood at 58 pg/mL. The inhibition in the data set with 661W [3] is 97.6%; with 661W [4] it was 88.4%; in the data set with 661W [5], 82.3%.
In the case of `CC(=O)Oc1ccccc1C(=O)O` [ASPIRIN], the results for the growth at 900 µM in the data set with NCI-H1299 [6] and in the data set on NCI-H1299 [10] were 49% and 53%, respectively. For the same compound, the growth at 90 µM in the data set on NCI-H1299 [7] was determined as 102%; with NCI-H1299 [9], 103%. For the same compound, the Activity in data set [8] came out at 79 pg/mL.
On to `CC1=C[C@H](O)CC(C)(C)[C@H]1/C=C/C(C)=C/C=C/C(C)=C/C=C/C=C(C)/C=C/C=C(C)/C=C/C1=C(C)C[C@@H](O)CC1(C)C` [LUTEIN], for which the inhibition at 10 µM in the data set on 661W [3] amounted to 89.7%.
Turning to `CC1(C)CC(O)CC(C)(C)N1[O]` [TEMPOL], the Activity in data set [11] is 75 pg/mL; in the data set on A549 [12] it was 103%; in the data set with A549 [14], 155%; in data set [8] it was 105 pg/mL. For the same compound, the growth at 900 µM amounted to 98% with NCI-H1299 [6] and 53% in the data set with NCI-H1299 [13]. The figures for the growth at 90 µM in the data set with NCI-H1299 [15] and in the data set with NCI-H1299 [9] were 102% and 100%, respectively.
